Source: ChEMBL document CHEMBL1127590 (J Med Chem, 1994)

Experiments:
[1] = In vitro inhibitory activity against human adrenal 3-beta hydroxy-delta 5-teroid isomerase
How it was run: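 Microsomes were prepared from human adrenal tissue by homogenization and differential centrifugation. Inhibitor in 50% DMSO was preincubated 10 min at 37 °C in 100 mM potassium phosphate pH 7.5 with 1 mM NAD+. The reaction was started with 100 nM [3H]DHEA and quenched in ethanol after 15 min. DHEA-to-androstenedione conversion was measured by radio-HPLC.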

[2] = biological target: T1, 3-oxo-5-alpha-steroid 4-dehydrogenase 2 (Homo sapiens, UniProt P31213); assay: In vitro inhibitory activity against human type 2 5-alpha reductase
T1 sequence (P31213 whole entry): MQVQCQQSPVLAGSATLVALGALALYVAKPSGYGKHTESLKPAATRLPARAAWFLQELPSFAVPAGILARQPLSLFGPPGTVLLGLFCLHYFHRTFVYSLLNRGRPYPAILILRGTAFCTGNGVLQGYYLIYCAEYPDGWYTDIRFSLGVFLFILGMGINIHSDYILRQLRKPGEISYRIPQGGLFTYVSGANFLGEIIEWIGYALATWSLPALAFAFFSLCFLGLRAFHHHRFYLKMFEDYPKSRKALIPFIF

[3] = biological target: T2, 3-oxo-5-alpha-steroid 4-dehydrogenase 1 (Homo sapiens, UniProt P18405); assay: In vitro inhibitory activity against human type 1 5-alpha reductase
T2 sequence (P18405 whole entry): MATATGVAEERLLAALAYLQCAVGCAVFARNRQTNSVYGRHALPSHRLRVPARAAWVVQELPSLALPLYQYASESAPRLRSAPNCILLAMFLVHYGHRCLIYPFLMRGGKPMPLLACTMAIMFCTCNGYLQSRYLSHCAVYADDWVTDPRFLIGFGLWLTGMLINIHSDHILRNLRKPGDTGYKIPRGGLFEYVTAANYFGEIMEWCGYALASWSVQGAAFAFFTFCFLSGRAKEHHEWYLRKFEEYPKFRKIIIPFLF
How it was run: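 Used microsomes from baculovirus-infected SF-9 cells expressing recombinant human type 1 5AR, at final enzyme 0.05–5 nM. Buffer at pH 7 and 37 °C contained an NADPH-regenerating system. Inhibitor was preincubated 10 min before adding 100 nM [3H]testosterone.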

| Structure (SMILES) | Ki [1] [nM] | IC50 [2] [nM] | Ki [3] [nM] |
| --- | --- | --- | --- |
| CCN(CC)C(=O)[C@H]1CC[C@H]2[C@@H]3CC[C@H]4N(C)C(=O)CC[C@]4(C)[C@H]3CC[C@]12C | 20 | 0.23 | 5 |
| CCN(CC)C(=O)[C@H]1CCC2C3CN(C)C4=C(C)C(=O)CC[C@]4(C)C3CC[C@@]21C (stereo not given in full) | 11 | – | 82 |
| CC(C)(C)NC(=O)[C@H]1CCC2C3CN=C4C=C(O)C5CC5[C@]4(C)C3CC[C@@]21C (stereo not given in full) | 300 | 4.4 | 49000 |
| CCN(CC)C(=O)[C@H]1CCC2C3CN=C4C=C(O)C5CC5[C@]4(C)C3CC[C@@]21C (stereo not given in full) | 95 | 1.8 | 14000 |
| CCN(CC)C(=O)[C@H]1CCC2C3CNC4=C(C)C(=O)C=C[C@]4(C)C3CC[C@@]21C (stereo not given in full) | 91 | 8.1 | 280 |
| CCN(CC)C(=O)[C@H]1CCC2C3CN(C)C4=CC(=O)C=C[C@]4(C)C3CC[C@@]21C (stereo not given in full) | 22 | 5.7 | 1300 |
| CCCN1CC2C(CC[C@@]3(C)C2CC[C@@H]3C(=O)N(CC)CC)[C@@]2(C)CCC(=O)C=C12 (stereo not given in full) | 520 | – | 24000 |
| CCN(CC)C(=O)[C@H]1CCC2C3CNC4=C(Cl)C(=O)CC[C@]4(C)C3CC[C@@]21C (stereo not given in full) | 27 | – | 51 |
| C[C@]12CCC(=O)C=C1NCC1C2CC[C@@]2(C)C1CC[C@@H]2C(=O)CC1CCCCC1 (stereo not given in full) | 16 | < 0.1 | 4 |
| CC(C)c1cc(C(C)C)c(C(=O)[C@H]2CCC3C4CNC5=CC(=O)CC[C@]5(C)C4CC[C@@]32C)c(C(C)C)c1 (stereo not given in full) | 1900 | 0.5 | 280 |
| CCN(CC)C(=O)[C@H]1CCC2C3CNC4=CC(=O)C=C[C@]4(C)C3CC[C@@]21C (stereo not given in full) | 80 | 3.5 | 5800 |
| CCCCN1CC2C(CC[C@@]3(C)C2CC[C@@H]3C(=O)N(CC)CC)[C@@]2(C)CCC(=O)C=C12 (stereo not given in full) | 3600 | – | 7800 |
| CCCN1CC2C(CC[C@@]3(C)C2CC[C@@H]3C(=O)NC(c2ccccc2)c2ccccc2)[C@@]2(C)C=CC(=O)C=C12 (stereo not given in full) | 180 | 1.3 | 340 |
| CCN(CC)C(=O)[C@H]1CCC2C3CN(C)C4=CC(=O)C5CC5[C@]4(C)C3CC[C@@]21C (stereo not given in full) | 10 | – | 10000 |
| CCCCCCCCC(=O)[C@H]1CCC2C3CNC4=CC(=O)CC[C@]4(C)C3CC[C@@]21C (stereo not given in full) | 7.5 | < 0.1 | 1 |
| CC1=C2N(C)CC3C(CC[C@@]4(C)C3CC[C@@H]4C(=O)NC(C)(C)C)[C@@]2(C)CCC1=O (stereo not given in full) | 23 | – | 60 |
| CCN(CC)C(=O)[C@H]1CCC2C3CNC4=C(Br)C(=O)CC[C@]4(C)C3CC[C@@]21C (stereo not given in full) | 13 | 2.1 | 97 |
| C[C@]12CCC(=O)C=C1NCC1C2CC[C@@]2(C)C1CC[C@@H]2C(=O)NC(C1CCCCC1)C1CCCCC1 (stereo not given in full) | 4000 | – | – |
| C[C@]12CCC(=O)C=C1NCC1C2CC[C@@]2(C)C1CC[C@@H]2C(=O)N1CCCCC1 (stereo not given in full) | 110 | – | 85 |
| CCN(CC)C(=O)[C@H]1CCC2C3CNC4=C(I)C(=O)CC[C@]4(C)C3CC[C@@]21C (stereo not given in full) | 15 | – | 690 |
| CC1=C2N(C)CC3C(CC[C@@]4(C)C3CC[C@@H]4C(=O)NC34CC5CC(CC(C5)C3)C4)[C@@]2(C)CCC1=O (stereo not given in full) | 18 | 0.4 | 6.2 |
| CN1CC2C(CC[C@@]3(C)C2CC[C@@H]3C(=O)NC23CC4CC(CC(C4)C2)C3)[C@@]2(C)C=CC(=O)C=C12 (stereo not given in full) | 62 | 0.3 | 280 |
| C[C@]12CC[C@H]3[C@@H](CNC4=CC(=O)CC[C@@]43C)[C@@H]1CC[C@@H]2C(=O)OC1[C@H]2C[C@@H]3C[C@@H](C[C@H]1C3)C2 (stereo not given in full) | 180 | < 0.1 | 6.9 |
| C[C@]12CCC(=O)C=C1NCC1C2CC[C@@]2(C)C1CC[C@@H]2C(=O)N1CCOCC1 (stereo not given in full) | 190 | – | – |

| Structure (SMILES) | Ki [1] [nM] | IC50 [2] [nM] | Ki [3] [nM] |
| --- | --- | --- | --- |
| C[C@]12CCC(=O)C=C1NCC1C2CC[C@@]2(C)C1CC[C@@H]2C(=O)c1cccc2ccccc12 (stereo not given in full) | 7.8 | < 0.1 | 15 |
| CCCC(=O)[C@H]1CCC2C3CNC4=CC(=O)CC[C@]4(C)C3CC[C@@]21C (stereo not given in full) | 11 | – | 12 |
| C[C@]12CCC(=O)C=C1NCC1C2CC[C@@]2(C)C1CC[C@@H]2C(=O)NC(c1ccccc1)(c1ccccc1)c1ccccc1 (stereo not given in full) | 100 | < 0.1 | – |
| C[C@]12CCC(=O)C=C1NCC1C2CC[C@@]2(C)C1CC[C@@H]2C(=O)NN(c1ccccc1)c1ccccc1 (stereo not given in full) | 160 | – | – |
| CC(C)CC(=O)[C@H]1CCC2C3CNC4=C(Br)C(=O)CC[C@]4(C)C3CC[C@@]21C (stereo not given in full) | 2.3 | – | 3.2 |
| C[C@]12CCC(=O)C=C1NCC1C2CC[C@@]2(C)C1CC[C@@H]2C(=O)c1c(F)cccc1F (stereo not given in full) | 11 | < 0.1 | 39 |
| CCCCCCN1CC2C(CC[C@@]3(C)C2CC[C@@H]3C(=O)N(CC)CC)[C@@]2(C)CCC(=O)C=C12 (stereo not given in full) | 11000 | – | 5900 |
| CCN(CC)C(=O)[C@H]1CCC2C3CN(C#N)C4=CC(=O)CC[C@]4(C)C3CC[C@@]21C (stereo not given in full) | 1500 | 42 | 8300 |
| CCN(CC)C(=O)[C@H]1CCC2C3CN(C(C)=O)C4=CC(=O)CC[C@]4(C)C3CC[C@@]21C (stereo not given in full) | 34000 | 3000 | 40000 |
| CC(C)(C)NC(=O)[C@H]1CC[C@H]2[C@@H]3CC=C4C=C(C(=O)O)CC[C@]4(C)[C@H]3CC[C@]12C [EPRISTERIDE] | 160 | 0.18 | 1600 |
| CCN(CC)C(=O)[C@H]1CCC2C3CNC4=CC(=O)C(C)C[C@]4(C)C3CC[C@@]21C (stereo not given in full) | 510 | 3.4 | 3500 |
| CN1CC2C(CC[C@@]3(C)C2CC[C@@H]3C(=O)NC23CC4CC(CC(C4)C2)C3)[C@@]2(C)CCC(=O)C(Br)=C12 (stereo not given in full) | 8.3 | 1.7 | 8.6 |
| CN1CC2C(CC[C@@]3(C)C2CC[C@@H]3C(=O)NC(C)(C)C)[C@@]2(C)C=CC(=O)C=C12 (stereo not given in full) | 62 | 6.7 | 1400 |
| CCN(CC)C(=O)[C@H]1CCC2C3CN(Cc4ccccc4)C4=CC(=O)CC[C@]4(C)C3CC[C@@]21C (stereo not given in full) | 16000 | – | 10000 |
| COC(=O)[C@H]1CCC2C3CNC4=CC(=O)CC[C@]4(C)C3CC[C@@]21C (stereo not given in full) | 12 | – | – |
| CON(C)C(=O)[C@H]1CCC2C3CNC4=CC(=O)CC[C@]4(C)C3CC[C@@]21C (stereo not given in full) | 50 | – | – |
| CCN(CC)C(=O)[C@H]1CCC2C3CCNC4=CC(=O)CC[C@]4(C)C3CC[C@@]21C (stereo not given in full) | 1500 | 3.8 | 1000 |
| CC(C)(C)NC(=O)[C@H]1CCC2C3CNC4=CC(=O)CC[C@]4(C)C3CC[C@@]21C (stereo not given in full) | 150 | – | – |
| C[C@]12CCC(=O)C=C1NCC1C2CC[C@@]2(C)C1CC[C@@H]2C(=O)N1CCNCC1 (stereo not given in full) | 220 | – | – |
| CC(C)CC(=O)[C@H]1CCC2C3CNC4=CC(=O)CC[C@]4(C)C3CC[C@@]21C (stereo not given in full) | 10 | < 0.1 | – |
| C[C@]12CCC(=O)C=C1NCC1C2CC[C@@]2(C)C1CC[C@@H]2C(=O)N1CCSCC1 (stereo not given in full) | 31 | – | – |
| CCN(CC)C(=O)[C@H]1CCC2C3CNC4=CC(=O)CC[C@]4(C)C3CC[C@@]21C (stereo not given in full) | 60 | – | – |
| CC(C)(C)N(O)C(=O)[C@H]1CCC2C3CNC4=CC(=O)CC[C@]4(C)C3CC[C@@]21C (stereo not given in full) | 62 | – | 38 |
| CCN(CC)C(=O)[C@H]1CCC2C3CN(CC)C4=CC(=O)CC[C@]4(C)C3CC[C@@]21C (stereo not given in full) | 49 | – | 1300 |
